Measurements as given in ChEMBL document CHEMBL1154198, “Chemical genetics of Plasmodium falciparum” (Nature, 2010).

Assays:
Plasmodium falciparum [1] = assay: ST_JUDE: Plasmodium falciparum K1 EC50 (uM) as measured by SYBR green dye; format: functional, organism-based
Plasmodium falciparum [2] = assay: ST_JUDE: Cytotoxicity against Plasmodium falciparum D10 transfected with yeast DHOD; format: functional, organism-based
Plasmodium falciparum [3] = assay: ST_JUDE: Cytotoxicity against Plasmodium falciparum SB-A6; format: functional, organism-based
[4] = ST_JUDE: Cytotoxicity using luciferase to measure ATP as an indicator of the viability of human epithelial embryonic kidney cells (HEK293); format: toxicity, cell-based
Plasmodium falciparum [5] = assay: ST_JUDE: Cytotoxicity against Plasmodium falciparum V1/S; format: functional, organism-based
[6] = ST_JUDE: Cytotoxicity using luciferase to measure ATP as an indicator of the viability of human foreskin fibroblast cells (BJ); format: toxicity, cell-based
Plasmodium falciparum [7] = assay: ST_JUDE: Cytotoxicity against Plasmodium falciparum K1; format: functional, organism-based
Outline: (§1)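 Asexual P. falciparum grown in human erythrocytes, exposed to compounds for 72 h, and growth read as the DNA quantity in treated versus control cultures. Dose-response run at 12 concentrations from 10 μM to 5 nM.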

Trypanosoma brucei = assay: ST_JUDE: Cytotoxicity using luciferase to measure ATP as an indicator of the viability of Trypanosoma brucei; format: functional, organism-based
Leishmania major = assay: ST_JUDE: Cytotoxicity using Alamar Blue to measure viability of Leishmania major; format: functional, organism-based
Outline: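 L. major promastigotes; drug susceptibility read with Alamar Blue.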

Plasmodium falciparum [8] = assay: ST_JUDE: Cytotoxicity against Plasmodium falciparum 3D7; format: functional, organism-based; outline: as §1
Plasmodium falciparum [9] = assay: ST_JUDE: Cytotoxicity against Plasmodium falciparum W2; format: functional, organism-based
[10] = ST_JUDE: Cytotoxicity using luciferase to measure ATP as an indicator of the viability of human epithelial hepatocellular carcinoma cells (HepG2); format: toxicity, cell-based
[11] = ST_JUDE: Cytotoxicity using luciferase to measure ATP as an indicator of the viability of human Burkitt''s lymphoma lymphoblast cells (Raji); format: toxicity, cell-based
Plasmodium falciparum [12] = assay: ST_JUDE: Cytotoxicity against Plasmodium falciparum Dd2; format: functional, organism-based
Plasmodium falciparum [13] = assay: ST_JUDE: Plasmodium falciparum 3D7 EC50 (uM) as measured by SYBR green dye; format: functional, organism-based
Toxoplasma gondii = assay: ST_JUDE: Growth inhibition of to Toxoplasma gondii, in human U-2OS cells, as measured by luciferase.; format: functional, organism-based; settings: RH, U2OS
Outline: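 T. gondii parasites engineered to express luciferase; drug sensitivity read by luminescence.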

Compound	EC50 (Plasmodium falciparum [1])	EC50 (Plasmodium falciparum [2])	EC50 (Plasmodium falciparum [3])	EC50 [4]	EC50 (Plasmodium falciparum [5])	EC50 [6]	EC50 (Plasmodium falciparum [7])	EC50 (Trypanosoma brucei)	EC50 (Leishmania major)	EC50 (Plasmodium falciparum [8])	EC50 (Plasmodium falciparum [9])	EC50 [10]	EC50 [11]	EC50 (Plasmodium falciparum [12])	EC50 (Plasmodium falciparum [13])	EC50 (Toxoplasma gondii)
CC[n+]1c(/C=C/c2ccc(N(C)C)cc2)ccc2cc(OC)ccc21	707 nM	372 nM	702 nM	> 23200 nM	430 nM	> 23200 nM	471 nM	343 nM	0.5 nM	247 nM	92.2 nM	2990 nM	529 nM	174 nM	1690 nM	> 12700 nM
CCOC(=O)C1(Cc2ccc(Cl)cc2)CCN(Cc2ccccc2O)CC1	106 nM	559 nM	549 nM	> 56900 nM	327 nM	> 56900 nM	194 nM	12300 nM	> 24400 nM	2000 nM	548 nM	> 56900 nM	> 56900 nM	445 nM	457 nM	> 31200 nM
CCN(CC)c1ccc(/C=C/c2ccc3ccc(OC)cc3[n+]2CC)cc1	803 nM	308 nM	449 nM	> 16800 nM	413 nM	> 16800 nM	419 nM	441 nM	2.4 nM	422 nM	304 nM	1920 nM	484 nM	229 nM	1130 nM	4170 nM
Oc1ccc(Br)cc1CN1CCN(C2CC3CCC2C3)CC1 (centres undefined)	181 nM	864 nM	953 nM	> 38200 nM	290 nM	> 38200 nM	131 nM	> 36600 nM	> 16400 nM	501 nM	519 nM	> 38200 nM	> 38200 nM	285 nM	289 nM	> 20900 nM
CO/C(O)=C1\C(C)=NC2=C(C(=O)CC(c3ccc(OC)c(OC)c3)C2)C1c1ccccc1C (centres undefined)	117 nM	196 nM	176 nM	> 41400 nM	254 nM	> 41400 nM	220 nM	17000 nM	> 17700 nM	309 nM	225 nM	> 41400 nM	> 41400 nM	577 nM	424 nM	> 22700 nM
O=C(c1ccccc1)N1CCN(c2ccccc2NC(=O)C(Cl)(Cl)Cl)CC1	877 nM	4190 nM	1340 nM	> 33700 nM	1110 nM	> 33700 nM	838 nM	26800 nM	> 14400 nM	918 nM	> 8650 nM	> 33700 nM	> 33700 nM	2770 nM	1450 nM	> 18400 nM
CCO/C(O)=C1\C(C)=NC2=C(C(=O)CC(c3ccc(OC)c(OC)c3)C2)C1c1ccccc1C (centres undefined)	135 nM	87.7 nM	87.5 nM	> 42700 nM	104 nM	> 42700 nM	120 nM	> 40900 nM	> 18300 nM	97.1 nM	54.9 nM	> 42700 nM	> 42700 nM	96.5 nM	102 nM	> 23400 nM
Fc1ccc(Nc2nc(NCc3ccccc3)c3ccccc3n2)cc1	782 nM	868 nM	321 nM	16800 nM	2580 nM	15200 nM	962 nM	7890 nM	2.4 nM	626 nM	3540 nM	6780 nM	13700 nM	644 nM	902 nM	> 22300 nM
Nc1ccc(-c2nc3cc(-c4ccc5[nH]c(-c6ccc(N)cc6)nc5c4)ccc3[nH]2)cc1	174 nM	120 nM	108 nM	> 38300 nM	154 nM	> 38300 nM	201 nM	2520 nM	> 16400 nM	221 nM	77.9 nM	8940 nM	> 38300 nM	165 nM	264 nM	> 21000 nM
CCCCCCCCCC[n+]1ccccc1	1530 nM	3930 nM	2880 nM	> 48900 nM	9360 nM	> 48900 nM	3600 nM	> 46900 nM	> 20900 nM	2290 nM	899 nM	> 48900 nM	9310 nM	1150 nM	1310 nM	> 26800 nM
COc1cc(OC)c(NC(=O)C2c3ccccc3C(=O)N(CC(C)C)C2c2cccs2)cc1Cl (centres undefined)	20.3 nM	71.9 nM	83.1 nM	> 45100 nM	131 nM	> 45100 nM	93 nM	7710 nM	> 19300 nM	47.3 nM	16 nM	> 45100 nM	> 45100 nM	54.8 nM	20.5 nM	> 24700 nM
COc1ccc(C2CC(=O)NC3=C2C(=O)CC(c2ccc(F)cc2)C3)cc1OC (centres undefined)	1070 nM	1850 nM	2090 nM	> 41400 nM	1990 nM	> 41400 nM	1190 nM	> 39700 nM	> 17700 nM	1440 nM	1490 nM	> 41400 nM	> 41400 nM	1130 nM	661 nM	> 22700 nM
CC(=O)N(C1=C(N(C)C)C(=O)c2ccccc2C1=O)c1ccc(F)cc1	144 nM	17.6 nM	29.7 nM	7540 nM	11.9 nM	3830 nM	15.2 nM	571 nM	> 13700 nM	12.1 nM	77.3 nM	712 nM	284 nM	12.5 nM	68.5 nM	630 nM
OC(CNC1CCCC1)Cn1c2ccc(Cl)cc2c2cc(Cl)ccc21 (centres undefined)	146 nM	652 nM	635 nM	20500 nM	690 nM	> 24300 nM	258 nM	2020 nM	> 10400 nM	576 nM	572 nM	8670 nM	10900 nM	253 nM	990 nM	> 13300 nM
Cc1ccc(C)c(NC(=O)CC2C(=O)N(c3ccccc3)C(=S)N2Cc2ccco2)c1 (centres undefined)	395 nM	449 nM	385 nM	> 44100 nM	361 nM	> 44100 nM	2720 nM	> 42300 nM	> 18900 nM	2510 nM	292 nM	> 44100 nM	41000 nM	428 nM	259 nM	> 24100 nM
CC(C)c1ccccc1Oc1c(C(F)(F)F)oc2c(CN3CCN(C)CC3)c(O)ccc2c1=O	224 nM	231 nM	334 nM	> 21000 nM	178 nM	> 21000 nM	158 nM	> 20100 nM	326 nM	184 nM	252 nM	> 21000 nM	> 21000 nM	1810 nM	720 nM	> 11500 nM
CCN1/C(=C/c2cccc[n+]2C)Sc2ccc(OC)cc21	329 nM	1270 nM	1550 nM	> 26200 nM	1080 nM	> 26200 nM	784 nM	3730 nM	18.9 nM	603 nM	> 6720 nM	> 26200 nM	3160 nM	748 nM	480 nM	> 14300 nM
COc1ccccc1Cn1ccnc1SCC(=O)Nc1cc(C(F)(F)F)ccc1Cl	170 nM	> 10000 nM	> 10000 nM	> 39100 nM	288 nM	> 39100 nM	252 nM	12100 nM	> 16700 nM	190 nM	2670 nM	> 39100 nM	> 39100 nM	246 nM	119 nM	> 21400 nM
Cc1cccc(CN2CCC(CNC(=S)Nc3ccc4nc(N5CCN(C)CC5)cc(C)c4c3)CC2)c1	1250 nM	1050 nM	708 nM	13600 nM	1990 nM	9560 nM	995 nM	4800 nM	> 18100 nM	1140 nM	2230 nM	6040 nM	22600 nM	506 nM	395 nM	> 23200 nM
